This is an account of results in ChEMBL document CHEMBL4513216, “Probing the Open Global Health Chemical Diversity Library for Multistage-Active Starting Points for Next-Generation Antimalarials” (ACS Infect Dis, 2020).

A short description of the series: Toxicity liver stage against HepG2, at 10uM. In kind it is cell-based. More on the design: test concentration 10 uM, cell line HepG2-A16-CD81EGFP. The conditions noted are these: human, HepG2-A16-CD81EGFP cells; read-out: INHIBITION
Put shortly: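 Uninfected HepG2-A16-CD81EGFP cells, 3 × 10^3 per well, 1536-well, plated on prespotted compound at 10 μM final, parasite-free screening media added to match infected plates; puromycin 10 μM positive, DMSO 0.5% negative; run in parallel with 48 h PbLuc assay at 37 °C, 5% CO2; viability by CellTiter-Glo luminescence, normalized to controls.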
Consider `Cc1cccc(NC(=O)c2cnc(C3CCCNC3)cn2)n1` (stereo not drawn), for which the cytotoxicity at 10 µM turned out to be 3.04%. In the case of `Cc1nn(C)cc1-c1cncn1CCc1ccc2c(c1)OCCO2`, the cytotoxicity at 10 µM worked out at 11.5%. For `Cc1nc(CN2CCC3(CCCN(Cc4cccnc4)C3)C2=O)cs1` (stereo not drawn), the cytotoxicity at 10 µM was determined as 20.8%.

With `N[C@H]1CN(C(=O)Cc2cc(F)cc(Cl)c2)C[C@@H]1C1CC1`, the cytotoxicity at 10 µM amounted to 0.0152%. Regarding `CCSCCNC(=O)Nc1cc(C(=O)N2CCOCC2)ccc1Cl`, the cytotoxicity at 10 µM is -55.2%. In the case of `Cc1n[nH]c(C2CN(C(=O)c3cc(C)sc3C)CCO2)n1` (stereo not drawn), the cytotoxicity at 10 µM is 3.35%. Take `Cc1cccc(CN2C(=O)CCC23CCNCC3)n1`: the cytotoxicity at 10 µM turned out to be 0.758%. Regarding `Cn1ccc(NC(=O)CN2C[C@@H]3CC[C@H]2CN(Cc2ccccn2)C3)n1`, the cytotoxicity at 10 µM was 0.936%. Consider `Cc1cc(C)n(C2CCN(c3ncnc4c3CCC4)C2)n1` (stereo not drawn), for which the cytotoxicity at 10 µM turned out to be 23.6%. Turning to `O=C(NC1CCCC1)c1cc2c(s1)CCN2C(=O)c1ccccc1`, the cytotoxicity at 10 µM amounted to 6.55%. For the molecule `CCOc1ncc(NC(=O)c2ccccn2)c(OCC)n1`, the cytotoxicity at 10 µM was -0.191%.

For the molecule `Cc1ccc(C2CN(C(=O)NCc3nnc4ccccn34)CCO2)o1` (stereo not drawn), the cytotoxicity at 10 µM was determined as 5.62%. Regarding `CC(C)S(=O)(=O)N1CCCC(c2nccn2Cc2cccnc2)C1` (stereo not drawn), the cytotoxicity at 10 µM came to 3.72%. Turning to `COc1cc(CNCCc2cnn(C)c2)cc2c1OCO2`, the cytotoxicity at 10 µM is -9.3%. Regarding `Cc1oc(C)c(C(=O)NCc2cccc(NC(=O)CN(C)C)c2)c1C`, the cytotoxicity at 10 µM is -6.54%. For `CCc1ccc(C(=O)NC2CCCN(c3ccn(C)n3)C2=O)o1` (stereo not drawn), the cytotoxicity at 10 µM was -2.43%. On to `CN(C)C(=O)N1C[C@@H]2CC[C@H]1CN(C1Cc3ccccc3C1)C2`, for which the cytotoxicity at 10 µM was -0.581%. Take `O=C(Cn1cc(C(=O)O)ccc1=O)Nc1cc(F)ccc1F`: the cytotoxicity at 10 µM is 0.687%. For the molecule `O=C(CNCCn1cccn1)NCC1(c2ccccc2)CCOCC1`, the cytotoxicity at 10 µM is -8.27%.

For the molecule `Cc1cc(=O)n(C)cc1NC(=O)Cc1cccc(F)c1`, the cytotoxicity at 10 µM was -3.86%. With `O=C(NCc1cccc(F)c1)N1CCc2ncnc(NC3CC3)c2CC1`, the cytotoxicity at 10 µM was -105%. `CN(CC(=O)NCc1ccccn1)CC1CCCN1c1cccnn1` (stereo not drawn): the cytotoxicity at 10 µM is -5.47%.

For the molecule `COC(=O)COc1nc(C(C)C)no1`, the cytotoxicity at 10 µM was -6.22%. As for `CN1CC(=O)N(c2ccccc2)CC12CCN(S(C)(=O)=O)C2` (stereo not drawn), the cytotoxicity at 10 µM was -75.7%. As to `Cn1cnc2ccc(NC(=O)CC3CCN(C4CCCCC4)CC3)cc21`, the cytotoxicity at 10 µM is 25.9%. On to `CN(Cc1ccc(C(=O)NCC2COCCO2)c(=O)[nH]1)CC(C)(C)C` (stereo not drawn), for which the cytotoxicity at 10 µM is 3.21%. The figure for `NC(=O)c1cc(C2CCCN(CCc3ccc4c(c3)CCO4)C2)n[nH]1` (stereo not drawn) is -1.92%. Regarding `O=C(c1cscn1)N1CCC2(CN(Cc3ccsc3)C2)C1`, the cytotoxicity at 10 µM was found to be 4.06%. On to `COCC1CN(Cc2c(C)noc2C)Cc2ccnn2C1` (stereo not drawn), for which the cytotoxicity at 10 µM is -89.3%.

With `Cc1cccc(CCC(=O)NCC2CCCN2c2cccnn2)c1` (stereo not drawn), the cytotoxicity at 10 µM is -3.96%.

`COc1ccc(Cl)cc1CS(=O)(=O)Cc1nc(C)no1`: the cytotoxicity at 10 µM is -2.53%. Consider `O=C1NCC(c2ccc(Cl)cc2)Cc2[nH]c(CCN3CCOCC3)nc21` (stereo not drawn), for which the cytotoxicity at 10 µM is -5.68%. As to `COc1ccccc1C(=O)NCCC(=O)Nc1c(C)nn(C)c1C`, the cytotoxicity at 10 µM was -9.49%. For the molecule `COc1cc2nc3n(c(=O)c2cc1OC)CCN(C(C)=O)CC3`, the cytotoxicity at 10 µM was -2.65%. Turning to `Cc1nnsc1C(=O)N1CC(c2nc3ccccc3[nH]2)C1`, the cytotoxicity at 10 µM stood at 4.17%. With `OC(CN(Cc1ccccc1)Cc1ccncc1)c1ccco1` (stereo not drawn), the cytotoxicity at 10 µM is 24.7%. The figure for `COc1cccc(CN2CC(O)CN(C(=O)C3CC3)CC2=O)c1OC` (stereo not drawn) is -11.3%; for `CC(C)c1cc(C2CCN(C(=O)Cn3nc4ccccc4n3)CC2)[nH]n1` it is 0.685%; for `COc1nc2c(cc1C(=O)NCc1noc(Cc3cccs3)n1)CCC2` it is -6.36%. As for `COc1ccc(Cl)cc1CN(C)C(=O)CN1C(=O)OC[C@@H]1C(C)C`, the cytotoxicity at 10 µM is -4.29%. Take `O=C(NCCCn1cccn1)c1csc2c1CCCC2`: the cytotoxicity at 10 µM is -10.2%. Turning to `O=C(O)c1ccc(Cc2cccc(F)c2)nc1`, the cytotoxicity at 10 µM came to 3.11%. For `CNc1cc(-c2cccc(CN)c2)c2cc[nH]c2n1`, the cytotoxicity at 10 µM is -3.23%.

For `Cn1c2c(ccc1=O)CC(NS(C)(=O)=O)CC2` (stereo not drawn), the cytotoxicity at 10 µM was determined as 3.99%. As for `CN(C)CCO[C@@H]1CC[C@H]2[C@H]1OCCN2C(=O)c1ccnnc1`, the cytotoxicity at 10 µM was -2.1%.

As to `O=C(CN1CCCC1)N1CCCC1c1nc(O)cc(-c2ccccn2)n1` (stereo not drawn), the cytotoxicity at 10 µM was -10.7%. For `Cn1cc(CNC2CCc3ncnn3C2)c(-c2ccncc2)n1` (stereo not drawn) the value was -8.55%. The figure for `CNC(=O)c1ccc(CN2CCN(C3=NCC(C)(C)S3)CC2)cc1` is 14.3%; for `c1ccc(-c2nc(CN3CCCC3Cn3cccn3)no2)cc1` (stereo not drawn) it is -6.69%. For `CC(NC(=O)NCCCn1ccnc1)c1ccc2c(c1)CCC(=O)N2` (stereo not drawn), the cytotoxicity at 10 µM was -4.74%. For `Cc1nc(C)n(CC2CCCN2Cc2cn3ccsc3n2)n1` (stereo not drawn) the value was -10.7%; for `Cc1cccc2c1ccn2CCC(=O)Nc1c2c(nn1C)CSC2`, 3.03%. Take `Cc1cc(-c2cnn(CCNC(=O)C3CCCO3)c2C2CC2)on1` (stereo not drawn): the cytotoxicity at 10 µM was -4.07%.

`CCc1cn[nH]c1C1CCCN(C(=O)c2ncoc2C(C)C)C1` (stereo not drawn): the cytotoxicity at 10 µM worked out at 1.86%. For `CCOCC(=O)N1C[C@@H]2CC[C@H](Oc3ccccc3)[C@@H]2C1`, the cytotoxicity at 10 µM was -16.1%. Consider `COc1ccc(CN2CCCC(Cn3nc(C)nc3C)C2)cc1F` (stereo not drawn), for which the cytotoxicity at 10 µM is -0.409%. Regarding `CCCC(C)NCc1cnc(-c2cccc(C)c2)nc1` (stereo not drawn), the cytotoxicity at 10 µM is -11.7%. The figure for `Oc1ccc(Cl)cc1CNCc1ccccc1C(F)(F)F` is 2.67%; for `O=C(c1ccc(Cl)s1)N1CCC2(COc3ncccc3S(=O)(=O)N2)C1` (stereo not drawn) it is 8.77%; for `N#Cc1ccccc1CN1CCC(c2nccn2CC(N)=O)CC1` it is -8.61%. In the case of `COc1ccc(CC(=O)N2CCCC2Cn2cc(C)cn2)c(OC)c1` (stereo not drawn), the cytotoxicity at 10 µM is -18%. For the molecule `COCCCNC(=O)Cc1cc(-c2ccccc2)on1`, the cytotoxicity at 10 µM is -7.39%. With `CC(NC(=O)NC1CCN(Cc2ccccn2)CC1)c1ccco1` (stereo not drawn), the cytotoxicity at 10 µM was determined as 13.9%. Take `COc1cc(N2CC3(CCN(S(C)(=O)=O)C3)C2)ncn1`: the cytotoxicity at 10 µM came out at 9.43%. Regarding `COc1cc2c(cc1CN1CCc3sccc3C1C)OCCO2` (stereo not drawn), the cytotoxicity at 10 µM was found to be 8.92%.

Turning to `CC(C)CN1CCc2c(CN(C)Cc3ccco3)cncc2C1`, the cytotoxicity at 10 µM worked out at 8.1%.

Regarding `CC(C)CN(Cc1ccsc1)C(=O)CCCn1cncn1`, the cytotoxicity at 10 µM was -47.9%. Take `Cc1ccc(-c2noc(CN3CCOC(CN(C)C)C3)n2)cc1F` (stereo not drawn): the cytotoxicity at 10 µM was -5.48%. `CCC(C)NC(=O)c1cc(S(=O)(=O)N2CCCC2)c(C)s1` (stereo not drawn): the cytotoxicity at 10 µM is -2.6%. As to `CNC(=O)c1sc2ccccc2c1C1CCN(c2cc(C)nc(C)n2)C1` (stereo not drawn), the cytotoxicity at 10 µM was found to be 10.8%. For `CC(C)n1ccnc1C1CCN(C(=O)c2ccccn2)CC1`, the cytotoxicity at 10 µM is -2.85%. For `CC(C(=O)Nc1nccs1)N1CCc2nn(C)c(=O)cc2C1` (stereo not drawn), the cytotoxicity at 10 µM is 9.17%.

As to `COc1ccc(CN2CCCN(c3cc(C(N)=O)ccn3)CC2)cc1`, the cytotoxicity at 10 µM came out at 11%. Turning to `C1CC(N2Cc3nnn(CC4CC4)c3C(COCC3CC3)C2)C1` (stereo not drawn), the cytotoxicity at 10 µM worked out at 5.57%. For `Cc1cnc(NC(C)Cc2cccnc2)nc1N(C)C` (stereo not drawn) the value was -4.03%; for `CCOc1ccccc1C(=O)NCCC(O)c1ccoc1` (stereo not drawn), -16.4%; for `CC(C)c1n[nH]c(C2CN(C(=O)CCc3cscn3)CCO2)n1` (stereo not drawn), -1.51%. Consider `Cn1cc(-c2ncnc3c2CCN(C(=O)c2cnccn2)CC3)cn1`, for which the cytotoxicity at 10 µM turned out to be 6.93%. For `Cn1cc(C(=O)N2CC[C@@H]3[C@@H]2CCN3c2ccccn2)cn1` the value was -0.0807%; for `CN(C)C(=O)c1cccc(NC(=O)c2cnn(C)c2)c1`, -1.96%. For the molecule `Cn1cc(-c2ncc(C(=O)NCCCn3ccccc3=O)s2)cn1`, the cytotoxicity at 10 µM was determined as 4.13%. For `CC(C)(O)c1cc(CC2(NCc3ccco3)COC2)no1` the value was -1.7%; for `COCc1cc(CC2(NC3CCCCC3)COC2)no1`, 0.66%. For `CCS(=O)(=O)NCCNC(=O)c1cc(Cl)c2c(c1)OCCCO2` the value was 5.98%; for `Cc1ccc(C(=O)N2CCCC2c2nnc3n2CCCCC3)s1` (stereo not drawn), -0.208%.

For the molecule `N#Cc1ccc(C(=O)N2CCn3cc(CN4CCCCC4)nc3C2)cc1`, the cytotoxicity at 10 µM is -84.7%.

Turning to `CCC(Nc1ncnc2sc(C(=O)O)c(C)c12)c1ccnn1C` (stereo not drawn), the cytotoxicity at 10 µM was determined as 0.512%.

For `CCn1cc(-c2cc(C(F)F)n3nc(CCC(=O)O)nc3n2)cn1`, the cytotoxicity at 10 µM was -2.78%. As to `CN(C)c1cc(C(=O)Nc2ccccc2C(=O)NC(C)(C)C)ccn1`, the cytotoxicity at 10 µM was 2.46%. As for `O=C(Cc1cccc(F)c1)NCCNCc1ccco1`, the cytotoxicity at 10 µM is -6.08%. For `Cn1cnc2cc(CCC(=O)Nc3n[nH]c(C4CC4)n3)ccc21`, the cytotoxicity at 10 µM amounted to 5.21%.

For the molecule `C1=C(CNC2CCc3ncnn3C2)COc2ccccc21` (stereo not drawn), the cytotoxicity at 10 µM is -2.28%.

As to `CC(C)n1cnnc1CNC(=O)c1cnn(Cc2ccccc2)c1`, the cytotoxicity at 10 µM worked out at 0.536%.

Turning to `Cn1cc(CN2CCc3ncnc(N4CCOCC4)c3CC2)cn1`, the cytotoxicity at 10 µM is -3.46%. `CNc1nc2cn(CCc3ccc(C)cc3)c(=O)c-2c[nH]1`: the cytotoxicity at 10 µM stood at 6.36%. Consider `Cc1nn(C)c(C)c1NC(=O)CNC(c1ccc(F)cc1)C1CCC1` (stereo not drawn), for which the cytotoxicity at 10 µM was -1.65%. As for `CN(CC(=O)N(C)C1CC1)C1CCN(c2ccc(Cl)cc2)CC1`, the cytotoxicity at 10 µM turned out to be 0.153%. The figure for `CCn1nccc1CNC(=O)C1CCCCC1` is -0.488%.
